Data on 3 molecules can be found in paper PMC12137828 (Nature Communications, 2025).

Like-named read-outs stand apart in the source and are kept apart here.

One assay deals with T1, AtDHAD (Arabidopsis thaliana, UniProt Q9LIR4).
T1 sequence (Q9LIR4 35-608): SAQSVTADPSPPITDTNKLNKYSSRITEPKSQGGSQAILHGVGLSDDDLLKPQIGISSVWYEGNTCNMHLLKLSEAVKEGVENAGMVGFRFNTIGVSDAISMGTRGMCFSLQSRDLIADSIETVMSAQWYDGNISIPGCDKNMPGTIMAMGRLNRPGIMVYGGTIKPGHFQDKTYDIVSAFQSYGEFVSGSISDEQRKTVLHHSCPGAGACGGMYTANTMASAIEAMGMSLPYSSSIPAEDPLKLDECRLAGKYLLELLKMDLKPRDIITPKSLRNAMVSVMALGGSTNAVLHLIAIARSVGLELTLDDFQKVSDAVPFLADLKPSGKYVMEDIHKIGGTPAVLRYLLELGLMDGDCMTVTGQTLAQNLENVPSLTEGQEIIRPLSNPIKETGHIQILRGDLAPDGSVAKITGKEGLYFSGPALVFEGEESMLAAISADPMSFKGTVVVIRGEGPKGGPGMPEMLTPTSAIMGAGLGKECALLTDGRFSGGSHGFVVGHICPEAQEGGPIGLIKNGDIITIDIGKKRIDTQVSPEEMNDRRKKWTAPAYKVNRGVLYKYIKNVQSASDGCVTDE
Kind of assay: MST assay, binding affinity. An outline of the steps:
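AtDHAD was expressed in E. coli BL21(DE3) under IPTG induction, with FeCl3 and L-Ara added to stabilise the [2Fe-2S] cluster. It was purified by Ni-NTA anaerobically and lysine-labelled with RED-NHS dye. Ligand from 10−10 to 10−1 M was incubated with 50 nM labelled protein for 30 min at 4 °C in phosphate buffer (0.05% Tween 20, pH 7.4). Excitation was 100% or 40%, with medium MST power. Kd is given as mean ± SD.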

The next assay relates to cyanobacteria. To be noted: by targeting DHAD ref 3; cited from earlier work.
The subject of assay [1] is glufosinate-resistant Arabidopsis thaliana. To be noted: 250 µM ref 2; cited from earlier work.
Assay [2] has as its system 2-week-old A. thaliana plants. Kind of assay: Postemergence treatment of A. thaliana. The format is in vivo, Arabidopsis thaliana. An outline of the steps:
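Col-0 seeds were chilled at 4 °C for 3 days and grown in soil pots in a light incubator at 22 °C with an 8 h light/16 h dark cycle. Test compound was dissolved in DMSO and diluted with 0.5% aqueous Tween 80 to a final 200 μg/mL (DMSO below 5%), then applied by foliar spray. Fresh weight inhibition was read out.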

Turning to `CC(C)(O)C(O)C(=O)O` (stereo not shown) [Substrate (dihydroxyisovalerate), 2,3-dihydroxy-3-methylbutanoic acid], the Kd – broadly, the concentration at which binding is half-saturated – at AtDHAD (Kd) was 5.39 µM.
On AtDHAD (Kd), `O=C(O)C(O)C(=O)O` [TA, tartronic acid] yielded a Kd of 507 µM. In the assay on cyanobacteria, the growth of cyanobacteria entry is “inhibited the growth of cyanobacteria”.
Consider aspterric acid [AA], for which the “herbicidal activity against glufosinate-resistant Arabidopsis thaliana” value in assay [1] was “exhibits herbicidal activity”. This molecule also had a Kd at AtDHAD of 3.41 µM. The “Fresh weight inhibition rate (%)” value in assay [2] (200 μg/mL foliar spray, 20 days after treatment) is reported as 55.96%. Further, the “symptoms after postemergence treatment of two-week-old plants” value in assay [2] (foliar spray, 200 μg/mL) is “cessation of new leaf production and the onset of leaf wilting”.
